Results taken from ChEMBL document CHEMBL1909613, “Synthesis and biological activity of new bispyridinium salts of 4,4'-bispyridyl-5,5'-perfluoroalkyl-2,2'-bisoxazoles” (Eur J Med Chem, 2011).

Assays:
HT-29 = experiment: Cytotoxicity against human HT-29 cells after 72 hrs by MTT assay; type: functional, cell-based
Summary of the method: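 HT-29 cells grown in DMEM with 10% FBS at 37 °C, 95% humidity, 5% CO2. Seeded and held 24 h, then exposed to increasing concentrations in fresh medium for 72 h, quadruplicate wells per concentration. Viability by MTT absorbance at 595 nm. IC50 from a plot of log OD versus log drug concentration.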

Choline kinase alpha = Choline kinase alpha (Homo sapiens, UniProt P35790); experiment: Inhibition of recombinant human Choline kinase alpha using [methyl-14C]choline chloride as substrate after 30 mins by autoradiography
Choline kinase alpha, sequence (P35790 whole entry): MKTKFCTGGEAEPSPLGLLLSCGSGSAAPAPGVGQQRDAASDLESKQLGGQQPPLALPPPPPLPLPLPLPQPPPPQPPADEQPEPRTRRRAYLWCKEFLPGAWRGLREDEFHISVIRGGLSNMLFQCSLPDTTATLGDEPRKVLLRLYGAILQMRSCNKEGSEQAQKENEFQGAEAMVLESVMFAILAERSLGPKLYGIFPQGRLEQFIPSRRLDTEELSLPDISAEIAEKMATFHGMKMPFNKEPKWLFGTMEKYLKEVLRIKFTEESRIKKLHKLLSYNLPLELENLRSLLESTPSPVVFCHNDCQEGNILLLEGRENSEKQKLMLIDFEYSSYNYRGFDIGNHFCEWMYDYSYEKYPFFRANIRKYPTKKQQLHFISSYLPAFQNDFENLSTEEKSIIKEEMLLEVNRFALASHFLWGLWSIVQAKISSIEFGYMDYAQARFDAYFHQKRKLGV
Summary of the method: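 Extracts from cells expressing recombinant human ChoK were incubated 30 min at 37 °C in 100 mM Tris pH 8, 10 mM MgCl2, 10 mM ATP and [methyl-14C]choline chloride. Reaction stopped on ice with 500 mM EDTA. Choline and phosphocholine were separated by silica TLC (0.9% NaCl:methanol:ammonium hydroxide 50:70:5) and quantified by electronic autoradiography. IC50 came from a Hill-equation least-squares fit of PCho/(PCho+Cho) versus inhibitor concentration.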

IC50 (Choline kinase alpha)	SMILES	IC50 (HT-29; Homo sapiens, HT-29, 72 h)	IC50 (HT-29; ht-29)
9.65 µM	OCC[n+]1ccc(-c2nc(-c3ccc(-c4ccc(-c5nc(-c6cc[n+](CCO)cc6)c(C(F)(F)C(F)(F)F)o5)cc4)cc3)oc2C(F)(F)C(F)(F)F)cc1	0.84 µM	–
23.8 µM	OCC[n+]1ccc(-c2nc(-c3ccc(-c4ccc(-c5nc(-c6cc[n+](CCO)cc6)c(C(F)(F)F)o5)cc4)cc3)oc2C(F)(F)F)cc1 [listing 1 of 2 here]	1.5 µM	–
> 20 µM	OCC[n+]1ccc(-c2nc(-c3ccc(-c4ccc(-c5nc(-c6cc[n+](CCO)cc6)c(C(F)(F)F)o5)cc4)cc3)oc2C(F)(F)F)cc1 [listing 2 of 2 here]	–	1.85 µM
17.3 µM	OCC[n+]1ccc(-c2nc(-c3ccc(-c4ccc(-c5nc(-c6cc[n+](CCO)cc6)c(C(F)(F)C(F)(F)C(F)(F)F)o5)cc4)cc3)oc2C(F)(F)C(F)(F)C(F)(F)F)cc1	2.26 µM	–
4.2 µM	OCC[n+]1ccc(-c2nc(-c3ccc(C(c4ccc(-c5nc(-c6cc[n+](CCO)cc6)c(C(F)(F)C(F)(F)F)o5)cc4)(C(F)(F)F)C(F)(F)F)cc3)oc2C(F)(F)C(F)(F)F)cc1 [listing 2 of 2 here]	–	7.7 µM

Second part, the compound before the results:

SMILES	IC50 (Choline kinase alpha)	IC50 (HT-29; Homo sapiens, HT-29, 72 h)	IC50 (HT-29; ht-29)
CN(C)C(=O)C[n+]1ccc(-c2nc(-c3ccc(-c4ccc(-c5nc(-c6cc[n+](CC(=O)N(C)C)cc6)c(C(F)(F)C(F)(F)C(F)(F)F)o5)cc4)cc3)oc2C(F)(F)C(F)(F)C(F)(F)F)cc1	4.25 µM	2.5 µM	–
CN(C)C(=O)C[n+]1ccc(-c2nc(-c3ccc(-c4ccc(-c5nc(-c6cc[n+](CC(=O)N(C)C)cc6)c(C(F)(F)F)o5)cc4)cc3)oc2C(F)(F)F)cc1	0.3 µM	4 µM	–
CN(C)C(=O)C[n+]1ccc(-c2nc(-c3ccc(-c4ccc(-c5nc(-c6cc[n+](CC(=O)N(C)C)cc6)c(C(F)(F)C(F)(F)F)o5)cc4)cc3)oc2C(F)(F)C(F)(F)F)cc1	2 µM	–	5.5 µM
OCC[n+]1ccc(-c2nc(-c3ccc(C(c4ccc(-c5nc(-c6cc[n+](CCO)cc6)c(C(F)(F)C(F)(F)F)o5)cc4)(C(F)(F)F)C(F)(F)F)cc3)oc2C(F)(F)C(F)(F)F)cc1 [listing 1 of 2 here]	4.4 µM	6 µM	–
OCC[n+]1ccc(-c2nc(-c3ccc(C(c4ccc(-c5nc(-c6cc[n+](CCO)cc6)c(C(F)(F)C(F)(F)C(F)(F)F)o5)cc4)(C(F)(F)F)C(F)(F)F)cc3)oc2C(F)(F)C(F)(F)C(F)(F)F)cc1	13.5 µM	6.35 µM	–
FC(F)(F)C(F)(F)c1oc(-c2ccc(C(c3ccc(-c4nc(-c5cc[n+](CCCl)cc5)c(C(F)(F)C(F)(F)F)o4)cc3)(C(F)(F)F)C(F)(F)F)cc2)nc1-c1cc[n+](CCCl)cc1	14.2 µM	9.3 µM	–
FC(F)(F)c1oc(-c2ccc(C(c3ccc(-c4nc(-c5cc[n+](CCCl)cc5)c(C(F)(F)F)o4)cc3)(C(F)(F)F)C(F)(F)F)cc2)nc1-c1cc[n+](CCCl)cc1	12.5 µM	13.8 µM	–
FC(F)(F)C(F)(F)C(F)(F)c1oc(-c2ccc(C(c3ccc(-c4nc(-c5cc[n+](CCCl)cc5)c(C(F)(F)C(F)(F)C(F)(F)F)o4)cc3)(C(F)(F)F)C(F)(F)F)cc2)nc1-c1cc[n+](CCCl)cc1	11.6 µM	15.5 µM	–
CN(C)C(=O)C[n+]1ccc(-c2nc(-c3ccc(C(c4ccc(-c5nc(-c6cc[n+](CC(=O)N(C)C)cc6)c(C(F)(F)F)o5)cc4)(C(F)(F)F)C(F)(F)F)cc3)oc2C(F)(F)F)cc1	6.15 µM	> 20 µM	–
CN(C)C(=O)C[n+]1ccc(-c2nc(-c3ccc(-c4nc(-c5cc[n+](CC(=O)N(C)C)cc5)c(C(F)(F)F)o4)cc3)oc2C(F)(F)F)cc1	1.35 µM	> 50 µM	–
CN(C)C(=O)C[n+]1ccc(-c2nc(-c3ccc(-c4nc(-c5cc[n+](CC(=O)N(C)C)cc5)c(C(F)(F)C(F)(F)F)o4)cc3)oc2C(F)(F)C(F)(F)F)cc1	15 µM	> 50 µM	–
